Test results taken from ChEMBL document CHEMBL1138530 (Antimicrob Agents Chemother, 2007).
Converted amounts (≈) assume the structure as drawn.

Experiments:
Homo sapiens [1] = test: Tlag in HIV1 infected human at 150 mg, po; assay type: ADME, organism-based; conditions: in vivo
Method in brief: (§1)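 Single oral dose to HIV-infected adults, six per cohort; plasma sampled 0–48 h and days 3–24. Heparinized plasma, internal-standard spiked, acetonitrile-precipitated, assayed by reverse-phase LC-MS/MS (MRM 583.3→455.2); ranges 20.0–16,000 ng/ml (75 mg) or 100–60,000 ng/ml (150, 250 mg). Oral two-compartment linear model with absorption lag fit by maximum likelihood then Bayesian estimation.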

Homo sapiens [2] = test: Effect of CD4 cell count in HIV1 infected human at 250 mg, po after 10 days; assay type: functional
Method in brief: (§2)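 CD4 cell count change from baseline 10 days after a single oral dose in HIV-infected adults (baseline CD4 >200 cells/mm3), six per cohort, placebo-controlled double-blind design; tested by dose and over time.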

[3] = Apparent oral clearance in HIV1 infected human at 75 mg, po; assay type: ADME, organism-based; conditions: in vivo; method in brief: as §1
[4] = test system: Human immunodeficiency virus 1; test: Antiviral activity against HIV1 infected in human assessed as death rate constant of uninfected CD4 cells at 75 mg, po; assay type: functional
Method in brief: (§3)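 Randomized, double-blind, placebo-controlled trial in HIV-infected adults (CD4 >200 cells/mm3, plasma viral load 5,000–250,000 copies/ml, off antiretrovirals ≥4 weeks), six per cohort, single oral dose. Plasma drug levels measured by LC-MS/MS; HIV RNA sampled to day 24. Parameters from a viral-dynamic model (Hill-type inhibition of new CD4 infection) fit per subject by maximum likelihood then Bayesian estimation; reported as mean (%CV).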

[5] = Half life in HIV1 infected human at 250 mg, po; assay type: ADME, organism-based; conditions: in vivo; method in brief: as §1
[6] = test system: Human immunodeficiency virus 1; test: Antiviral activity against HIV1 infected in human assessed as clearance rate of virions at 150 mg, po; assay type: functional
Method in brief: (§4)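 Randomized, double-blind, placebo-controlled trial; HIV-infected adults (CD4 >200 cells/mm3, plasma viral load 5,000–250,000 copies/ml, no antiretrovirals ≥4 weeks), six per cohort, single oral dose. Plasma HIV RNA sampled predose through day 24. Viral-dynamic model (uninfected/infected CD4, virus; Hill-type inhibition of new infection by plasma concentration) fit by maximum likelihood then Bayesian estimation, pharmacokinetic parameters held fixed.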

[7] = test system: Human immunodeficiency virus 1; test: Antiviral activity against HIV1 infected in human assessed as death rate constant of infected CD4 cells at 150 mg, po; assay type: functional; method in brief: as §3
[8] = test system: Human immunodeficiency virus 1; test: Antiviral activity against HIV1 infected in human assessed as maximum rate of viral replication measured as logarithmic viral copies at 75 mg, po; assay type: functional; method in brief: as §4
[9] = test system: Human immunodeficiency virus 1; test: Antiviral activity against HIV1 infected in human assessed as maximum rate of viral replication measured as logarithmic viral copies at 250 mg, po; assay type: functional; method in brief: as §4
[10] = test system: Human immunodeficiency virus 1; test: Antiviral activity against HIV1 infected in human assessed as number of new virions produced by infected CD4 cell at 150 mg, po; assay type: functional; method in brief: as §4
[11] = test system: Human immunodeficiency virus 1; test: Antiviral activity against HIV1 infected in human assessed as inhibition of viral replication at 75 mg, po; assay type: functional, organism-based; method in brief: as §4
Homo sapiens [12] = test: Toxicity in HIV1 infected human assessed as incidence of adverse effect at 75 to 250 mg, po; assay type: organism-based; conditions: in vivo
Method in brief: (§5)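 Safety monitoring of HIV-infected adults given a single oral dose or placebo (randomized, double-blind, six per cohort), followed to day 24 for adverse events, serious adverse events and deaths.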

[13] = test system: Human immunodeficiency virus 1; test: Antiviral activity against HIV1 infected in human assessed as death rate constant of uninfected CD4 cells at 250 mg, po; assay type: functional; method in brief: as §3
[14] = test system: Human immunodeficiency virus 1; test: Antiviral activity against HIV1 infected in human assessed as maximum rate of viral replication measured as logarithmic viral copies at 150 mg, po; assay type: functional; method in brief: as §4
Homo sapiens [15] = test: Effect of CD4 cell count in HIV1 infected human at 75 mg, po after 10 days; assay type: functional; method in brief: as §2
[16] = Apparent oral clearance in HIV1 infected human at 150 mg, po; assay type: ADME, organism-based; conditions: in vivo; method in brief: as §1
[17] = test system: Human immunodeficiency virus 1; test: Antiviral activity against HIV1 infected in human assessed as rate at which virus infects CD4 cells at 250 mg, po; assay type: functional; method in brief: as §4
[18] = test system: Human immunodeficiency virus 1; test: Antiviral activity against HIV1 infected in human assessed as inhibition of viral replication at 250 mg, po; assay type: functional, organism-based; method in brief: as §4
[19] = test system: Human immunodeficiency virus 1; test: Antiviral activity against HIV1 infected in human assessed as logarithmic reduction in HIV RNA copies at 75 mg, po relative to baseline; assay type: functional
Method in brief: (§6)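 Randomized, double-blind, placebo-controlled single oral dose in HIV-infected adults (CD4 >200 cells/mm3, viral load 5,000–250,000 copies/ml, off therapy ≥4 weeks), six per cohort. Plasma HIV RNA at screening, predose, 6–48 h and days 3–24; maximum observed log10 drop from baseline per patient, averaged by dose, compared by ANOVA.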

[20] = test system: Human immunodeficiency virus 1; test: Antiviral activity against HIV1 infected in human assessed as inhibition of viral replication at 150 mg, po; assay type: functional, organism-based; method in brief: as §4
[21] = test system: Human immunodeficiency virus 1; test: Antiviral activity against HIV1 infected in human assessed as number of new virions produced by infected CD4 cells at 250 mg, po; assay type: functional; method in brief: as §4
[22] = test system: Human immunodeficiency virus 1; test: Antiviral activity against HIV1 infected in human assessed as death rate constant of infected CD4 cells at 75 mg, po; assay type: functional; method in brief: as §3
[23] = test system: Human immunodeficiency virus 1; test: Antiviral activity against HIV1 assessed as inhibition of release of CA/p24 from CA-SP1/p25 at 37.8 nM by MAGI assay; assay type: functional; conditions: Human immunodeficiency virus 1, MAGI
[24] = test system: Human immunodeficiency virus 1; test: Antiviral activity against HIV1 infected in human assessed as rate at which virus infects CD4 cells at 150 mg, po; assay type: functional; method in brief: as §4
[25] = test system: Human immunodeficiency virus 1; test: Antiviral activity against HIV1 infected in human assessed as logarithmic reduction in HIV RNA copies at 250 mg, po relative to baseline; assay type: functional; method in brief: as §6
Homo sapiens [26] = test: Distributional clearance in HIV1 infected human at 250 mg, po; assay type: ADME, organism-based; conditions: in vivo; method in brief: as §1
Homo sapiens [27] = test: Distributional clearance in HIV1 infected human at 75 mg, po; assay type: ADME, organism-based; conditions: in vivo; method in brief: as §1
[28] = test system: Human immunodeficiency virus 1; test: Antiviral activity against HIV1 infected in human assessed as growth/production of uninfected CD4 cells at 250 mg, po; assay type: functional; method in brief: as §4
Homo sapiens [29] = test: Tlag in HIV1 infected human at 75 mg, po; assay type: ADME, organism-based; conditions: in vivo; method in brief: as §1
Homo sapiens [30] = test: Distributional clearance in HIV1 infected human at 150 mg, po; assay type: ADME, organism-based; conditions: in vivo; method in brief: as §1
Homo sapiens [31] = test: Toxicity in HIV1 infected human assessed as mortality at 75 to 250 mg, po; assay type: organism-based; conditions: in vivo; method in brief: as §5
[32] = test system: Human immunodeficiency virus 1; test: Antiviral activity against HIV1 infected in human assessed as logarithmic reduction in HIV RNA copies at 150 mg, po relative to baseline; assay type: functional; method in brief: as §6
[33] = test system: Human immunodeficiency virus 1; test: Antiviral activity against HIV1 infected in human assessed as growth/production of uninfected CD4 cells at 150 mg, po; assay type: functional; method in brief: as §4
[34] = test system: Human immunodeficiency virus 1; test: Antiviral activity against HIV1 infected in human assessed as death rate constant of uninfected CD4 cells at 150 mg, po; assay type: functional; method in brief: as §3
[35] = test system: Human immunodeficiency virus 1; test: Antiviral activity against HIV1 infected in human assessed as clearance rate of virions at 250 mg, po; assay type: functional; method in brief: as §4
[36] = Half life in po dosed human; assay type: ADME, organism-based; conditions: in vivo
[37] = test system: Human immunodeficiency virus 1; test: Antiviral activity against HIV1 infected in human assessed as clearance rate of virions at 75 mg, po; assay type: functional; method in brief: as §4
[38] = test system: Human immunodeficiency virus 1; test: Antiviral activity against HIV1 infected in human assessed as death rate constant of infected CD4 cells at 250 mg, po; assay type: functional; method in brief: as §3
[39] = test system: Human immunodeficiency virus 1; test: Antiviral activity against HIV1 infected in human assessed as growth/production of uninfected CD4 cells at 75 mg, po; assay type: functional; method in brief: as §4
[40] = Apparent oral clearance in HIV1 infected human at 250 mg, po; assay type: ADME, organism-based; conditions: in vivo; method in brief: as §1
Homo sapiens [41] = test: Tlag in HIV1 infected human at 250 mg, po; assay type: ADME, organism-based; conditions: in vivo; method in brief: as §1
Plasma = test: Stability in human plasma; assay type: ADME, cell-free
[42] = Half life in HIV1 infected human at 150 mg, po; assay type: ADME, organism-based; conditions: in vivo; method in brief: as §1
[43] = test system: Human immunodeficiency virus 1; test: Antiviral activity against HIV1 infected in human assessed as rate at which virus infects CD4 cells at 75 mg, po; assay type: functional; method in brief: as §4
[44] = test system: Human immunodeficiency virus 1; test: Antiviral activity against HIV1 infected in human assessed as number of new virions produced by infected CD4 cell at 75 mg, po; assay type: functional; method in brief: as §4
[45] = Half life in HIV1 infected human at 75 mg, po; assay type: ADME, organism-based; conditions: in vivo; method in brief: as §1
Homo sapiens [46] = test: Effect of CD4 cell count in HIV1 infected human at 150 mg, po after 10 days; assay type: functional; method in brief: as §2

C=C(C)[C@@H]1CC[C@]2(C(=O)O)CC[C@]3(C)[C@H](CC[C@@H]4[C@@]5(C)CC[C@H](OC(=O)CC(C)(C)C(=O)O)C(C)(C)[C@@H]5CC[C@]43C)[C@@H]12 [BEVIRIMAT]
Tlag (Homo sapiens [1]): 0.2 h | Activity (Homo sapiens [2]): 104 | CL/F [3]: 2.83 mL/min | Activity [4]: 0.0031 h⁻¹ | half-life [5]: 62.1 h | Activity [6]: 0.071 h⁻¹ | Activity [7]: 0.017 h⁻¹ | Activity [8]: 5.13 mL⁻¹ | Activity [9]: 4.46 mL⁻¹ | Activity [10]: 126 | EC50 [11]: 1.19 ng/mL (≈ 2.03 nM) | Activity (Homo sapiens [12]): Non-toxic | Activity [13]: 0.0016 h⁻¹ | Activity [14]: 4.59 mL⁻¹ | Activity (Homo sapiens [15]): -15 | CL/F [16]: 2.67 mL/min | Activity [17]: 0.0349 h⁻¹ | EC50 [18]: 0.55 ng/mL (≈ 0.94 nM) | Activity [19]: -0.14 mL⁻¹ | EC50 [20]: 0.35 ng/mL (≈ 0.598 nM) | Activity [21]: 80.2 | Activity [22]: 0.013 h⁻¹ | inhibition at 0.0378 µM [23]: 90% | Activity [24]: 0.028 h⁻¹ | Activity [25]: -0.46 mL⁻¹ | CLd (Homo sapiens [26]): 0.45 L/h | CLd (Homo sapiens [27]): 0.48 L/h | Activity [28]: 1856.6 mL/h | Tlag (Homo sapiens [29]): 0.18 h | CLd (Homo sapiens [30]): 0.48 L/h | Activity (Homo sapiens [31]): Non-toxic | Activity [32]: -0.47 mL⁻¹ | Activity [33]: 1340 mL/h | Activity [34]: 0.0012 h⁻¹ | Activity [35]: 0.024 h⁻¹ | half-life [36]: 55 h | Activity [37]: 0.008 h⁻¹ | Activity [38]: 0.007 h⁻¹ | Activity [39]: 320.7 mL/h | CL/F [40]: 2.83 mL/min | Tlag (Homo sapiens [41]): 0.15 h | Stability (Plasma): 95 days | half-life [42]: 55.1 h | Activity [43]: 0.14 h⁻¹ | Activity [44]: 137.8 | half-life [45]: 63.9 h | Activity (Homo sapiens [46]): 121
